Columns and labels:
[1] = target: Poly [ADP-ribose] polymerase 1 (Homo sapiens, UniProt P09874)
A549 [2] = assay: Ratio of cytotoxicity of topotecan to cytotoxicity of compound at 0.4 uM in combination with topotecan; type: functional, Homo sapiens
A549 [3] = assay: In vitro cytotoxicity of compound at 0.4 uM in combination with topotecan against human lung carcinoma A549 cells; type: functional, cell-based
Procedure, shortened: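 A549 cells seeded 16–24 h ahead, then exposed to topotecan plus 0.4 μM PARP-1 inhibitor for 3 or 5 days. Cell number read by MTT (540 nm) or SRB (515 nm). Cytotoxicity expressed as % OD relative to mock-treated culture; topotecan IC50 reported in presence of inhibitor.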

A549 [4] = assay: In vitro cytotoxicity against human lung carcinoma A549 cells; type: functional, cell-based
Procedure, shortened: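 A549 cells seeded 16–24 h before treatment, then exposed to compound alone for 3 or 5 days. Relative cell number read by MTT (0.2 μg/μL, 4 h, DMSO-solubilized, 540 nm) or SRB (10% TCA fix 1 h at 4 °C, 0.4% SRB 30 min, Tris-solubilized, 515 nm). Cytotoxicity taken as % OD of treated versus mock-treated culture; IC50 reported.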

Poly [ADP-ribose] polymerase 1, sequence (P09874 whole entry): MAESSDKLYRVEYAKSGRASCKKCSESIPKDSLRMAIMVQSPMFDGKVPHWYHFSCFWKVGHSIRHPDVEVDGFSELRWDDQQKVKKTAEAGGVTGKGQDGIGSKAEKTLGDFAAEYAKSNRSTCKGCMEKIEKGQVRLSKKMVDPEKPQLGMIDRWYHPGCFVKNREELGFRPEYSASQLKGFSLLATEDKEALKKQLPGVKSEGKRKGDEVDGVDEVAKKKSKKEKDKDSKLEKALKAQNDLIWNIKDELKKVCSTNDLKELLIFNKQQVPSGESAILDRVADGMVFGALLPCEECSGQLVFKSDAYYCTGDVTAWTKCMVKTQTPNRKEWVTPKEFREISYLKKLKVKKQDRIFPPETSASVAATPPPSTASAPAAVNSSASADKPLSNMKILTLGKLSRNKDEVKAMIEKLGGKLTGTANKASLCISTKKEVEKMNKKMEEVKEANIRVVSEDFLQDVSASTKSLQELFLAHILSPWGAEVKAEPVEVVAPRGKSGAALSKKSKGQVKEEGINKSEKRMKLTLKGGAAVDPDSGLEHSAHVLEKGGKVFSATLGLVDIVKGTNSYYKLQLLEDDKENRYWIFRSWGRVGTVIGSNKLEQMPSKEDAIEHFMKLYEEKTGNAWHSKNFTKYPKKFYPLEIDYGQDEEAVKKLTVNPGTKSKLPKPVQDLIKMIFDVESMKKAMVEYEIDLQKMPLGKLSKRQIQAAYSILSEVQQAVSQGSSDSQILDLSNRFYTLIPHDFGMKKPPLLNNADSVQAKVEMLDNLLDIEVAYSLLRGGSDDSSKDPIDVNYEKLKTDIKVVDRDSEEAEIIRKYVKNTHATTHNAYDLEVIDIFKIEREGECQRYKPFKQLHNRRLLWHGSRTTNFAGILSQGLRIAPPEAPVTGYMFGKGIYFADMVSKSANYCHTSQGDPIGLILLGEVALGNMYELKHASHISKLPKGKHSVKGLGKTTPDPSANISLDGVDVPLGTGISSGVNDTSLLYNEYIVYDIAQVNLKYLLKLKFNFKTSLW

Q: For `Cc1nc2c(O)cccc2c(=O)[nH]1`, which Ki [1] is on record?
A: 52 nM

Q: With `Cc1cccc2c1CCNC2=O` as the molecule, how does the Ki [1] read?
A: 70 nM

Q: `N=C(NO)C1c2cccc3c2N(CCNC3=O)C1c1ccc(F)cc1` (stereo not given) was tested. Which Ki [1] did it give?
A: 87 nM

Q: For `Cc1c(-c2ccc(F)cc2)n2c3c(cccc13)C(=O)NCC2`, which PF50 (A549 [2]) is on record?
A: 1.1

Q: What about the IC50 (A549 [3]) of the same molecule?
A: 21.8 nM

Q: And the IC50 (A549 [4])?
A: 6000 nM

Q: `O=Cc1cn2c3c(cccc13)C(=O)NCC2` was tested. Which Ki [1] did it give?
A: 176 nM

Q: Which PF50 (A549 [2]) does the source give for `CN(C)Cc1cccc(-c2cc3cccc4c3n2CCNC4=O)c1` here?
A: 1.6

Q: What about the IC50 (A549 [3]) of the same molecule?
A: 15 nM

Q: And the IC50 (A549 [4])?
A: 11000 nM

Q: For `O=C1NCCn2c(-c3ccc(Cn4cccc4)cc3)cc3cccc1c32`, which Ki [1] is on record?
A: 6.8 nM

Q: With `O=C1NCCn2cc(/C=N/O)c3cccc1c32` as the molecule, how does the PF50 (A549 [2]) read?
A: 1.3

Q: What about the IC50 (A549 [3]) of the same molecule?
A: 18.5 nM

Q: And the IC50 (A549 [4])?
A: 8000 nM

Q: `NN/N=C/c1c(-c2ccc(F)cc2)n2c3c(cccc13)C(=O)NCC2` was tested. Which Ki [1] did it give?
A: 57 nM

Q: What does the source list for `CN(C)Cc1ccc(-c2cc3cccc4c3n2CCNC4=O)cc1`?
A: Ki [1]: 6.4 nM; PF50 (A549 [2]): 1.9; IC50 (A549 [3]): 12.6 nM; IC50 (A549 [4]): 7000 nM

Q: For `O=C1NCCn2c(-c3ccc(F)cc3)cc3cccc1c32`, which PF50 (A549 [2]) is on record?
A: 1.8

Q: And the IC50 (A549 [3])?
A: 13.3 nM

Q: And the IC50 (A549 [4])?
A: 8000 nM

Q: `CNCc1cccc(-c2cc3cccc4c3n2CCNC4=O)c1` was tested. Which Ki [1] did it give?
A: 6.9 nM

Q: `O=C1NCCn2c(-c3ccc(F)cc3)c(/C=N/O)c3cccc1c32` was tested. Which PF50 (A549 [2]) did it give?
A: 1.2

Q: And the IC50 (A549 [3])?
A: 20 nM

Q: And the IC50 (A549 [4])?
A: < 800 nM

Q: For `O=C1NCCn2c(-c3ccc(Cl)cc3)cc3cccc1c32`, which PF50 (A549 [2]) is on record?
A: 1.8

Q: What about the IC50 (A549 [3]) of the same molecule?
A: 13.3 nM

Q: And the IC50 (A549 [4])?
A: 3000 nM

Q: Which Ki [1] does the source give for `O=C1NCCn2c(-c3cccc(Cn4cccc4)c3)cc3cccc1c32` here?
A: 12.5 nM

From ChEMBL document CHEMBL1137224, “Design, synthesis, and evaluation of 3,4-dihydro-2H-[1,4]diazepino[6,7,1-hi]indol-1-ones as inhibitors of poly(ADP-ribose) polymerase” (J Med Chem, 2004)
